{"data": "Published values pooled from the literature", "organism": "Human immunodeficiency virus 1", "effect on": "viral replication", "note": "Compare with care: the assays were run in different laboratories. pEC50, pIC50: −log10 of the molar value."}
{"Compound": "O=[N+]([O-])c1cccc(-c2nc3c4cc(I)ccc4c4ccccc4c3[nH]2)c1", "action": "inhibitor", "cell line": "human PBMC", "time": "7 days", "quantity": "pIC50", "result": 4.85}
{"Compound": "CC(C)C[C@H](NC(=O)[C@@H](NC(=O)[C@@H]1CCCN1C(=O)[C@@H](NC(=O)[C@H](CO)NC(=O)[C@@H](NC(=O)[C@H](CCC(N)=O)NC(=O)[C@@H]1CCCN1C(=O)[C@@H](NC(=O)[C@H](CCCCN)NC(=O)[C@H](CCCCN)NC(=O)[C@@H](NC(=O)[C@H](Cc1ccc(O)cc1)NC(=O)[C@H](CCCNC(=N)N)NC(=O)[C@@H](NC(=O)[C@@H](N)CC(C)C)C(C)C)[C@@H](C)O)C(C)C)C(C)C)[C@@H](C)O)[C@@H](C)O)C(=O)O", "action": "inhibitor", "cell line": "TZM-bl", "quantity": "pIC50", "result": "< 5.00"}
{"Compound": "C/C(=C\\C(=O)OCCCCCCCCC(=O)O)C[C@@H]1OC[C@H](C[C@@H]2O[C@H]2[C@@H](C)[C@H](C)O)[C@@H](O)[C@H]1O", "action": "inhibitor", "cell line": "TZM-bl", "quantity": "pEC50", "result": "< 4.00"}
{"Compound": "O=c1cc(-c2ccccc2)oc2cc(O)cc(O)c12", "action": "inhibitor", "cell line": "human PBMC", "time": "6 days", "quantity": "pEC50", "result": 5.04}
{"Compound": "C[C@@H](O[C@H]1OCCN(Cc2n[nH]c(=O)[nH]2)[C@H]1c1ccc(F)cc1)c1cc(C(F)(F)F)cc(C(F)(F)F)c1", "action": "inhibitor", "technique": "ELISA", "cell line": "human PBMC", "strain": "NL43", "time": "7 days", "quantity": "pIC50", "result": 5.24}
{"Compound": "O=c1oc2c(O)c(O)cc3c(=O)oc4c(O)c(O)cc1c4c23", "action": "inhibitor", "technique": "luciferase", "cell line": "TZM-bl", "time": "48 h", "quantity": "IC50", "result": "18.8 µg/mL"}
{"Compound": "O=c1cc(-c2ccc(O)c(O)c2)oc2cc(O)cc(O)c12", "action": "inhibitor", "cell line": "human PBMC", "time": "6 days", "quantity": "pEC50", "result": 4.90}
{"Compound": "O=C(O)c1cc(O)c(O)c(O)c1", "action": "inhibitor", "technique": "luciferase", "cell line": "TZM-bl", "time": "48 h", "quantity": "IC50", "result": "0.36 µg/mL"}
{"Compound": "O=c1cc(-c2ccc(O)cc2)oc2cc(O)cc(O)c12", "action": "inhibitor", "cell line": "human PBMC", "time": "6 days", "quantity": "pEC50", "result": 5.30}
{"Compound": "c1cc(CN2CCCNCCNCCCNCC2)ccc1CN1CCCNCCNCCCNCC1", "action": "inhibitor", "cell line": "MAGI", "strain": "BAL", "quantity": "IC90", "result": "> 10 µM"}
{"Compound": "O=C(O)c1cc(F)cc(Cn2ccc3ccc(-c4ccc5ccn(Cc6cccc(OC(F)(F)F)c6)c5c4)cc32)c1", "action": "inhibitor", "strain": "IIIB", "quantity": "pIC50", "result": 5.70}
{"Compound": "COc1ccccc1CN[C@H]1C2CCN(CC2)[C@H]1C(c1ccccc1)c1ccccc1", "technique": "ELISA", "cell line": "human PBMC", "strain": "BAL", "time": "7 days", "quantity": "pIC50", "result": 4.82}
{"Compound": "c1cc(CN2CCCNCCNCCCNCC2)ccc1CN1CCCNCCNCCCNCC1", "action": "inhibitor", "technique": "luciferase", "cell line": "TZM-bl", "quantity": "pEC50", "result": 9.03}
{"Compound": "Cc1cn([C@H]2C[C@H](N=[N+]=[N-])[C@@H](CO)O2)c(=O)[nH]c1=O", "action": "inhibitor", "cell line": "CEM-GFP", "time": "8 days", "quantity": "IC50", "result": "0.094 µg/mL"}
{"Compound": "COC(=O)c1cccc(Cn2ccc3ccc(-c4ccc5ccn(Cc6cccc(C(=O)O)c6)c5c4)cc32)c1", "action": "inhibitor", "cell line": "MAGI", "strain": "BAL", "quantity": "IC90", "result": "38.4 µM"}
